In ChEMBL document CHEMBL4406880, “Design, synthesis, and bioactivity of dihydropyrimidine derivatives as kinesin spindle protein inhibitors” (Bioorg Med Chem, 2019):

Experiments:
Assay type in all cases: functional
[1] = tested on: NCI-H460; experiment: Growth inhibition of human NCI-H460 cells assessed as cell viability at 0.1 uM incubated for 48 hrs by sulforhodamine B assay; conditions: NCI-H460, 48 h, read-out: Activity
[2] = tested on: SK-MEL-28; experiment: Growth inhibition of human SK-MEL-28 cells incubated for 48 hrs by sulforhodamine B assay; conditions: SK-MEL-28, 48 h
In short: (§1)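 NCI-60 five-dose SRB assay. Cells were exposed for 48 h to tenfold dilutions of 0.01, 0.1, 1, 10 and 100 µM, in RPMI 1640 with 5% FBS. Plates fixed with TCA at the time of drug addition served as the time-zero reference. GI50 is the concentration giving a 50% reduction in net growth. TGI is total growth inhibition. LC50 is a net 50% loss of the initial cells.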

[3] = tested on: K562; experiment: Growth inhibition of human K562 cells incubated for 48 hrs by sulforhodamine B assay; conditions: K562, 48 h
In short: (§2)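 NCI-60 five-dose SRB assay in RPMI 1640 with 5% FBS, 37 °C, 5% CO2. Compound given at five tenfold dilutions, 0.01–100 µM, for 48 h. Adherent cells fixed with TCA, suspension cells with 16% final TCA. Bound SRB read at 515 nm and growth calculated against time-zero and untreated controls. GI50 taken from dose–response curves as the concentration giving a 50% decrease in net cell growth.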

[4] = tested on: TK-10; experiment: Growth inhibition of human TK10 cells assessed as cell viability at 0.1 uM incubated for 48 hrs by sulforhodamine B assay; conditions: TK-10, 48 h, read-out: Activity
[5] = tested on: NCI-H226; experiment: Growth inhibition of human NCI-H226 cells incubated for 48 hrs by sulforhodamine B assay; conditions: NCI-H226, 48 h; in short: as §2
[6] = tested on: OVCAR-5; experiment: Growth inhibition of human OVCAR5 cells assessed as cell viability at 0.001 uM incubated for 48 hrs by sulforhodamine B assay relative to control; conditions: OVCAR-5, 48 h, read-out: Activity
[7] = tested on: HT-29; experiment: Growth inhibition of human HT-29 cells assessed as cell viability at 0.001 uM incubated for 48 hrs by sulforhodamine B assay relative to control; conditions: HT-29, 48 h, read-out: Activity
[8] = tested on: NCI-H522; experiment: Growth inhibition of human NCI-H522 cells incubated for 48 hrs by sulforhodamine B assay; conditions: NCI-H522, 48 h; in short: as §2
[9] = tested on: UO-31; experiment: Growth inhibition of human UO31 cells assessed as cell viability at 100 uM incubated for 48 hrs by sulforhodamine B assay; conditions: UO-31, 48 h, read-out: Activity
[10] = tested on: SF-268; experiment: Growth inhibition of human SF268 cells incubated for 48 hrs by sulforhodamine B assay; conditions: SF-268, 48 h; in short: as §1
[11] = tested on: SN12C; experiment: Growth inhibition of human SN12C cells assessed as cell viability at 0.1 uM incubated for 48 hrs by sulforhodamine B assay; conditions: read-out: Activity
[12] = tested on: A498; experiment: Growth inhibition of human A498 cells assessed as cell viability at 0.001 uM incubated for 48 hrs by sulforhodamine B assay relative to control; conditions: A498, 48 h, read-out: Activity
[13] = tested on: BT-549; experiment: Growth inhibition of human BT549 cells assessed as cell viability at 0.1 uM incubated for 48 hrs by sulforhodamine B assay; conditions: BT-549, 48 h, read-out: Activity
[14] = tested on: SNB-19; experiment: Growth inhibition of human SNB19 cells assessed as cell viability at 0.1 uM incubated for 48 hrs by sulforhodamine B assay; conditions: SNB-19, 48 h, read-out: Activity
[15] = tested on: ACHN; experiment: Growth inhibition of human ACHN cells assessed as cell viability at 1 uM incubated for 48 hrs by sulforhodamine B assay; conditions: read-out: Activity
In short: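 NCI-60 five-dose mode: five tenfold dilutions (0.01, 0.1, 1, 10, 100 µM) are applied for 48 h to cells in RPMI 1640 with 5% FBS at 37 °C. Endpoint is TCA fixation with sulforhodamine B read at 515 nm. % growth comes from the 0 h and control absorbances. GI50 is the concentration giving a 50% reduction in net cell growth.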

[16] = tested on: NCI/ADR-RES; experiment: Growth inhibition of human NCI/ADR-RES cells incubated for 48 hrs by sulforhodamine B assay; in short: as §2
[17] = tested on: SR; experiment: Growth inhibition of human SR cells assessed as cell viability at 100 uM incubated for 48 hrs by sulforhodamine B assay; conditions: read-out: Activity
[18] = tested on: SF-268; experiment: Growth inhibition of human SF268 cells assessed as cell viability at 0.001 uM incubated for 48 hrs by sulforhodamine B assay relative to control; conditions: SF-268, 48 h, read-out: Activity
[19] = tested on: U-251; experiment: Growth inhibition of human U251 cells incubated for 48 hrs by sulforhodamine B assay; conditions: U-251, 48 h; in short: as §1
[20] = tested on: MDA-MB-468; experiment: Growth inhibition of human MDA-MB-468 cells assessed as cell viability at 0.1 uM incubated for 48 hrs by sulforhodamine B assay; conditions: MDA-MB-468, 48 h, read-out: Activity
[21] = tested on: CCRF-CEM; experiment: Growth inhibition of human CCRF-CEM cells assessed as cell viability at 0.001 uM incubated for 48 hrs by sulforhodamine B assay relative to control; conditions: read-out: Activity
[22] = tested on: NCI-H322M; experiment: Growth inhibition of human NCI-H322M cells assessed as cell viability at 0.1 uM incubated for 48 hrs by sulforhodamine B assay; conditions: read-out: Activity
[23] = tested on: SF-539; experiment: Growth inhibition of human SF539 cells incubated for 48 hrs by sulforhodamine B assay; conditions: SF-539, 48 h; in short: as §1
[24] = read-out: LC50 (the source's name)
[25] = read-out: pLC50 (the source's name) (converted)

With `CC1=C(C(=O)OCc2ccccc2)C(c2ccc3c(c2)OCO3)n2c(nc3ccccc32)N1` (racemic) the viability at 0.1 µM [1] was 100%, the GI50 ([2]; read-out: GI50) was over 100 µM and the LC50 ([2]; read-out: LC50) was over 100 µM. It also gave a TGI ([2]; read-out: TGI) of over 100 µM, a GI50 ([2]; read-out: pGI50 (converted)) of over 100 µM and an LC50 ([2]; read-out: pLC50 (converted)) of over 100 µM. The TGI ([2]; read-out: pTGI) was over 100 µM, the GI50 ([3]; read-out: GI50) was 340 nM and the CC50 [3, 24] was over 100 µM. It also gave a TGI ([3]; read-out: TGI) of over 100 µM, a GI50 ([3]; read-out: pGI50 (converted)) of 347 nM and a CC50 [3, 25] of over 100 µM. For the same compound, the TGI ([3]; read-out: pTGI) was over 100 µM, the viability at 0.1 µM [4] was 91% and the GI50 ([5]; read-out: GI50) was over 100 µM. The LC50 (concentration killing 50% of starting cells) ([5]; read-out: LC50) was over 100 µM, the TGI ([5]; read-out: TGI) was over 100 µM and the GI50 ([5]; read-out: pGI50 (converted)) was over 100 µM. The LC50 (concentration killing 50% of starting cells) ([5]; read-out: pLC50 (converted)) was over 100 µM, the TGI ([5]; read-out: pTGI) was over 100 µM and the viability at 0.001 µM [6] was 93%. The viability at 0.001 µM [7] was 98%, the GI50 ([8]; read-out: GI50) was 140 nM and the CC50 [8, 24] was over 100 µM. For the same compound, the TGI ([8]; read-out: TGI) was 33.2 µM, the GI50 ([8]; read-out: pGI50 (converted)) was 135 nM and the CC50 [8, 25] was over 100 µM. The TGI ([8]; read-out: pTGI (converted)) was 33.1 µM, the viability at 100 µM [9] was -7% and the GI50 ([10]; read-out: GI50) was 510 nM. The LC50 ([10]; read-out: LC50) was over 100 µM, the TGI ([10]; read-out: TGI) was over 100 µM and the GI50 ([10]; read-out: pGI50 (converted)) was 513 nM. It also gave an LC50 ([10]; read-out: pLC50 (converted)) of over 100 µM, a TGI ([10]; read-out: pTGI) of over 100 µM and a viability at 0.1 µM [11] of 95%. It also gave a viability at 0.001 µM [12] of 81%, a viability at 0.1 µM [13] of 87% and a viability at 0.1 µM [14] of 95%. The viability at 1 µM [15] was 39%, the GI50 ([16]; read-out: GI50) was 330 nM and the CC50 [16, 24] was over 100 µM. For the same compound, the TGI ([16]; read-out: TGI) was over 100 µM, the GI50 ([16]; read-out: pGI50 (converted)) was 331 nM and the CC50 [16, 25] was over 100 µM. For the same compound, the TGI ([16]; read-out: pTGI) was over 100 µM, the viability at 100 µM [17] was 38% and the viability at 0.001 µM [18] was 91%. It also gave a GI50 ([19]; read-out: GI50) of 460 nM, an LC50 ([19]; read-out: LC50) of over 100 µM and a TGI ([19]; read-out: TGI) of over 100 µM. For the same compound, the GI50 ([19]; read-out: pGI50 (converted)) was 427 nM, the LC50 ([19]; read-out: pLC50 (converted)) was over 100 µM and the TGI ([19]; read-out: pTGI) was over 100 µM. The viability at 0.1 µM [20] was 94%, the viability at 0.001 µM [21] was 101% and the viability at 0.1 µM [22] was 99%. It also gave a GI50 ([23]; read-out: GI50) of 340 nM, an LC50 ([23]; read-out: LC50) of over 100 µM and a TGI ([23]; read-out: TGI) of over 100 µM. For the same compound, the GI50 ([23]; read-out: pGI50 (converted)) was 339 nM, the LC50 ([23]; read-out: pLC50 (converted)) was over 100 µM and the TGI ([23]; read-out: pTGI) was over 100 µM.
